ChEMBL document CHEMBL3259739, “Synthesis and structure-activity relationship of trisubstituted thiazoles as Cdc7 kinase inhibitors” (Eur J Med Chem, 2014)
The source made the active and inactive calls. The rule behind the calls is not given here.

How the values were obtained:
MDR1 = test: Apparent permeability of the compound in pig LLC-PK1 cells expressing MDR1; assay type: ADME, cell-based, Sus scrofa
Mus musculus [1] = test: Inhibition of Cdc7/Dbf4 in NCR nude mouse xenografted with human HCT116 cells assessed as reduction of phosphorylated MCM2 level in tumor at 50 mg/kg, iv after 16 hrs; assay type: functional, organism-based; set-up: dose 50 mg/kg; settings: HCT-116
Method in brief: (§1)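 Female athymic NCR/nu mice, 4–6 weeks old, bearing subcutaneous HCT-116 xenografts (5 × 10^6 cells in Matrigel) grown to about 250 mm3. Single iv dose formulated in 20% HPbCD, 1% HPMC, 1% PluronicF68, pH7 at 10 mg/ml; three mice per group. Tumors were homogenized in Tris lysis buffer with protease and phosphatase inhibitors. MSD capture with total MCM2 antibody, then phospho-Ser53 or total MCM2 detection by chemiluminescence; inhibition taken from the phospho/total ratio.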

Mus musculus [2] = test: Inhibition of Cdc7/Dbf4 in NCR nude mouse xenografted with human HCT116 cells assessed as reduction of phosphorylated MCM2 level in tumor at 150 mg/kg, iv after 6 hrs; assay type: functional; settings: HCT-116, 6 h; method in brief: as §1
[3] = biological target: T1, CDC7/DBF4 (Cell division cycle 7-related protein kinase/Activator of S phase kinase) (Homo sapiens, UniProt O00311); test: Inhibition of Cdc7/Dbf4 (unknown origin) using 0.667 uM of ATP as substrate by AlphaScreen assay; assay type: protein-complex assay
Mus musculus [4] = test: Inhibition of Cdc7/Dbf4 in NCR nude mouse xenografted with human HCT116 cells assessed as reduction of phosphorylated MCM2 level in tumor at 150 mg/kg, iv after 1 hr; assay type: functional; settings: HCT-116, 1 h; method in brief: as §1
[5] = Fraction unbound in mouse plasma; assay type: ADME, cell-free
[6] = Half life in Sprague-Dawley rat at 2 mg/kg, iv; assay type: ADME, organism-based; set-up: dose 2 mg/kg, route intravenous; settings: in vivo
[7] = AUC (0 to t) in Sprague-Dawley rat at 2 mg/kg, iv; assay type: ADME, organism-based; set-up: dose 2 mg/kg, route intravenous; settings: plasma
Mus musculus [8] = test: Toxicity in NCR nude mouse xenografted with human HCT116 cells at 50 mg/kg, iv; assay type: organism-based, HCT-116; set-up: dose 50 mg/kg, route intravenous; settings: in vivo
Method in brief: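 Female athymic NCR/nu mice bearing subcutaneous HCT-116 xenografts (about 250 mm3) received a single iv dose in 20% HPbCD, 1% HPMC, 1% PluronicF68, pH7 (10 mg/ml); three mice per group. Tolerability was judged by observation over the 1–16 h sampling period.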

Plasma = test: Unbound plasma concentration in NCR nude mouse xenografted with human HCT116 cells at 50 mg/kg, iv after 1 hr; assay type: ADME, organism-based, HCT-116; set-up: dose 50 mg/kg, route intravenous; settings: in vivo
Method in brief: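 HCT-116 xenograft NCR/nu mice (three per group) were given a single iv dose in 20% HPbCD, 1% HPMC, 1% PluronicF68, pH7 at 10 mg/ml. Plasma collected at the time points was measured by LC/MS. Values were converted to unbound concentrations using percent plasma protein binding in mouse serum.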

[9] = biological target: T1, CDC7/DBF4 (Cell division cycle 7-related protein kinase/Activator of S phase kinase); test: Inhibition of Cdc7/Dbf4 (unknown origin) using 6 uM of ATP as substrate by AlphaScreen assay; assay type: protein-complex assay
[10] = Volume of distribution at steady state in Sprague-Dawley rat at 2 mg/kg, iv; assay type: ADME, organism-based; set-up: dose 2 mg/kg, route intravenous; settings: in vivo, read-out: Vdss
[11] = Mean residence time in Sprague-Dawley rat at 2 mg/kg, iv; assay type: ADME, organism-based; set-up: dose 2 mg/kg, route intravenous; settings: in vivo
[12] = biological target: CDC7/DBF4 (Cell division cycle 7-related protein kinase/Activator of S phase kinase) (Homo sapiens) (UniProt Q9UBU7+O00311); test: Ratio of IC50 for Cdc7/Dbf4 in human HCT116 cells to IC50 for Cdc7/Dbf4 (unknown origin); assay type: cell-based; settings: HCT-116
Chain of CDC7/DBF4 (Cell division cycle 7-related protein kinase/Activator of S phase kinase) (Homo sapiens) (O00311 whole entry, looked up): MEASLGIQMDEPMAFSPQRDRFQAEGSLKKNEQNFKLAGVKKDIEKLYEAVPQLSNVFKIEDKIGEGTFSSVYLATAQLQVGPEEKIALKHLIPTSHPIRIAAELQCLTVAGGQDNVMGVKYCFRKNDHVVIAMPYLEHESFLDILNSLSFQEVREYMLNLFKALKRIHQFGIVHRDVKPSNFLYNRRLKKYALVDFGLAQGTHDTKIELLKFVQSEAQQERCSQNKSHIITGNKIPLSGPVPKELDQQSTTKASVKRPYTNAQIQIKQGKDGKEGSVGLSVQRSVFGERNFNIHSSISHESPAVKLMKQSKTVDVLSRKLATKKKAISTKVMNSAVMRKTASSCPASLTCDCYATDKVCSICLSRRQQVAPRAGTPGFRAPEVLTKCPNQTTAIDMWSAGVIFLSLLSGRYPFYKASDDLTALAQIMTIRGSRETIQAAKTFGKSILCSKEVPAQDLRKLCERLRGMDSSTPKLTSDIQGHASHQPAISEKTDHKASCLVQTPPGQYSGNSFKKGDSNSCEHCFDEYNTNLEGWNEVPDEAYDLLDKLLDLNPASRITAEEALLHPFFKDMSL
Chain of CDC7/DBF4 (Cell division cycle 7-related protein kinase/Activator of S phase kinase) (Homo sapiens) (Q9UBU7 whole entry, looked up): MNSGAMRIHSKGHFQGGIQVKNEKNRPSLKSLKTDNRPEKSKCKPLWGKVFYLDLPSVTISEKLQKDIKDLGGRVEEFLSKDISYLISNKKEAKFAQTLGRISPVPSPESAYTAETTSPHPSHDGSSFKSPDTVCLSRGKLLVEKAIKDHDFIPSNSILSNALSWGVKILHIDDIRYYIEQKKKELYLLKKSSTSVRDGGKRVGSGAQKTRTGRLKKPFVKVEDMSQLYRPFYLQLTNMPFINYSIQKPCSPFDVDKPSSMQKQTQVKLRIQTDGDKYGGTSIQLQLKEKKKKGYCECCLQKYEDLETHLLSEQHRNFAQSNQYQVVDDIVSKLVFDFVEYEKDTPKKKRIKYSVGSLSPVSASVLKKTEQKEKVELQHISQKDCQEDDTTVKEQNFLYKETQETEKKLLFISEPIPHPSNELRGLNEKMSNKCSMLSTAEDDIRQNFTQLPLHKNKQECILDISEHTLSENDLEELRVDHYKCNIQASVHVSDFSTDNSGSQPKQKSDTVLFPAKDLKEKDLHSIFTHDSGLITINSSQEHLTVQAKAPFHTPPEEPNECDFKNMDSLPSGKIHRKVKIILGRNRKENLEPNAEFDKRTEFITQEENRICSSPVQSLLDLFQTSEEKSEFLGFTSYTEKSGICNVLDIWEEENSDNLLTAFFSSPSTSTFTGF

T1 sequence (Q9UBU7 whole entry): as the sequence (Q9UBU7 whole entry, looked up) above
T1 sequence (O00311 whole entry): as the sequence (O00311 whole entry, looked up) above

SMILES: CCOC(=O)c1sc(-c2ccncc2)nc1O
- Papp (MDR1): ≥ 8.9 ×10⁻⁶ cm/s

SMILES: NC(=O)c1sc(-c2ccnc(N)n2)nc1-c1ccc(Cl)cc1Cl
- inhibition (Mus musculus [1]): inactive
- inhibition in vivo at 150 mg/kg (Mus musculus [2]): 31%
- IC50 [3]: 14 nM
- inhibition in vivo at 150 mg/kg (Mus musculus [4]): 30%
- fraction unbound [5]: 0.09
- half-life [6]: 6.56 h
- AUC(0-t) [7]: 518 ng·h/mL
- Activity (Mus musculus [8]): Non-toxic
- Cp(f) (Plasma): > 1000 nM
- IC50 [9]: 13 nM
- Vd [10]: 4.43 L/kg
- MRT [11]: 1.15 h

SMILES: COc1ccc(-c2nc(-c3ccnc(N)n3)sc2C(N)=O)c(Cl)c1
- Ratio IC50 [12]: > 30
